Experimental data taken from ChEMBL document CHEMBL1124354, “Potential antiatherosclerotic agents. 6. Hypocholesterolemic trisubstituted urea analogues” (J Med Chem, 1989).
Blank lines part the entries; values can stand above or below the molecule they belong to.

Columns and labels:
Oryctolagus cuniculus [1] = assay: Compound was evaluated for rabbit serum cholesterol levels for a dose of 110 mg/kg per day on day 21; assay type: functional
Summary of the method: (§1)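 Male New Zealand rabbits (2.5–3.0 kg) on rabbit pellets with 0.4% cholesterol and peanut oil for one week, then bled and grouped by plasma sterol. Drug mixed in diet (6% peanut oil) at 0.25, 0.075 or 0.025% for five weeks, about 109.6, 34.5 or 11.2 mg/kg/day. Dietary cholesterol adjusted weekly (0.30–0.35%). Aortic balloon denudation on day 7 of dosing.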

[2] = molecular target: T1, Sterol O-acyltransferase 1 (Rattus norvegicus, UniProt O70536); assay: In vitro inhibitory concentration against acyl coenzyme A:cholesterol acyltransferase derived from rat adrenals
T1 sequence (O70536 whole entry): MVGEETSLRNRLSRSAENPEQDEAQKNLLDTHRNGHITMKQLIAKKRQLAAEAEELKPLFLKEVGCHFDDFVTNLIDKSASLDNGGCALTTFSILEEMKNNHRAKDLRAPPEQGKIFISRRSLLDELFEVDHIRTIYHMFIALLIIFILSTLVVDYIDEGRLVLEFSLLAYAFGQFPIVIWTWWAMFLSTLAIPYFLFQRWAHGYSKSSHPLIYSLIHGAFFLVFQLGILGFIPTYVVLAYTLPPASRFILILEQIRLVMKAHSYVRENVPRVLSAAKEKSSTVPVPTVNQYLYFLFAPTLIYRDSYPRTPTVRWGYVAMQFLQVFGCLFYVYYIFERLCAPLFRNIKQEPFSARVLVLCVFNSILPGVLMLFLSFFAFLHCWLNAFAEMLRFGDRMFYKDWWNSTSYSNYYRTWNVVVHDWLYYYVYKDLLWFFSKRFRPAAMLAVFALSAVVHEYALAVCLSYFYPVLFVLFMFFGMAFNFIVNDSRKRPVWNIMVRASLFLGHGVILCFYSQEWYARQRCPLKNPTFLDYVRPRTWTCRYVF
Summary of the method: (§2)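 Rat adrenal homogenate in 0.2 M KH2PO4 buffer pH 7.4, 1000g supernatant (microsomal fraction) as enzyme; preincubated with BSA and test compound at graded concentrations, 37 °C 10 min, then [14C]oleoyl-CoA 0.4 µCi, 37 °C 30 min. Lipids extracted, cholesteryl ester isolated by TLC and counted. Triplicate tubes per concentration; IC50 by linear regression of means.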

[3] = molecular target: T2, Sterol O-acyltransferase 1 (Rattus norvegicus) (UniProt O70536); assay: (§3) In vitro percentage inhibition against acyl coenzyme A:cholesterol acyltransferase derived from rat adrenals; design: concentration or dose not given beside the values; conditions: concentration not given here
T2 sequence (whole entry): T1 sequence (O70536 whole entry)
Summary of the method: (§4)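 Rat adrenal 1000g supernatant (microsomal ACAT) in 0.2 M KH2PO4 pH 7.4 with BSA; test compound at final 5.2 µg/mL, preincubated 37 °C 10 min; [14C]oleoyl-CoA (0.4 µCi) added, 37 °C 30 min. Cholesteryl ester separated by TLC, scintillation counted; mean percent inhibition against compound-free control.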

Oryctolagus cuniculus [4] = assay: Compound was evaluated for rabbit serum cholesterol level at dose 110 mg/kg per day on day 7; assay type: functional; summary of the method: as §1
[5] = molecular target: T2, Sterol O-acyltransferase 1 (Rattus norvegicus); assay: Serum hypolipidemic activity in rats; assay type: functional
Summary of the method: (§5)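 Male CD-1 Sprague-Dawley rats, 140–150 g, fed 1% cholesterol/0.5% cholic acid diet with compound admixed at 0.01% (about 10 mg/kg/day) for 7 days. Serum and liver cholesterol measured by Technicon autoanalyzer methods; expressed as percent of control.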

Oryctolagus cuniculus [6] = assay: Compound was evaluated for rabbit serum cholesterol level at dose 110 mg/kg per day on day 35; assay type: functional; summary of the method: as §1
Oryctolagus cuniculus [7] = assay: Compound was evaluated for rabbit serum cholesterol level at dose 35 mg/kg per day on day 7; assay type: functional; summary of the method: as §1
Oryctolagus cuniculus [8] = assay: Compound was evaluated for rabbit serum cholesterol level at dose 35 mg/kg per day on day 35; assay type: functional; summary of the method: as §1
Oryctolagus cuniculus [9] = assay: Compound was evaluated for rabbit serum cholesterol level at dose 110 mg/kg per day on day 0; assay type: functional; summary of the method: as §1
Oryctolagus cuniculus [10] = assay: Compound was evaluated for rabbit serum cholesterol level at dose 35 mg/kg per day on day 21; assay type: functional; summary of the method: as §1
Oryctolagus cuniculus [11] = assay: Compound was evaluated for rabbit serum cholesterol level at dose 11 mg/kg per day on day 21; assay type: functional; summary of the method: as §1
Oryctolagus cuniculus [12] = assay: Compound was evaluated for rabbit serum cholesterol level at dose 35 mg/kg per day on day 0; assay type: functional; summary of the method: as §1
Oryctolagus cuniculus [13] = assay: Compound was evaluated for rabbit serum cholesterol level at dose 11 mg/kg per day on day 7; assay type: functional; summary of the method: as §1
Oryctolagus cuniculus [14] = assay: Compound was evaluated for rabbit serum cholesterol level at dose 11 mg/kg per day on day 0; assay type: functional; summary of the method: as §1
Oryctolagus cuniculus [15] = assay: Compound was evaluated for rabbit serum cholesterol level at dose 11 mg/kg per day on day 35; assay type: functional; summary of the method: as §1
[16] = molecular target: T2, Sterol O-acyltransferase 1 (Rattus norvegicus); assay: Liver hypolipidemic activity in rats; assay type: functional; summary of the method: as §5
[17] = molecular target: T2, Sterol O-acyltransferase 1 (Rattus norvegicus); assay: In vitro percentage inhibition against ACAT derived from rat adrenals; conditions: concentration not given here; summary of the method: as §4
[18] = molecular target: T1, Sterol O-acyltransferase 1; assay: In vitro inhibitory concentration against ACAT derived from rat adrenals; summary of the method: as §2
[19] = molecular target: T2, Sterol O-acyltransferase 1 (Rattus norvegicus); assay: In vitro percentage inhibition againstAcyl coenzyme A:cholesterol acyltransferase derived from rat adrenals; conditions: concentration not given here; summary of the method: as §4
[20] = molecular target: T2, Sterol O-acyltransferase 1 (Rattus norvegicus); assay: as §3; conditions: concentration not given here
Summary of the method: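 Rat adrenals homogenized in 0.2 M KH2PO4 (pH 7.4), spun at 1000g for 15 min at 5 °C; supernatant used as enzyme. Preincubated with BSA and test compound (final 5.2 µg/mL) at 37 °C for 10 min, then [14C]oleoyl-CoA (0.4 µCi) added for 30 min at 37 °C. Cholesteryl ester isolated by TLC and counted. Mean percent inhibition versus control without compound.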

[21] = molecular target: T2, Sterol O-acyltransferase 1 (Rattus norvegicus); assay: In vitro percentage inhibition against Acyl coenzyme A:cholesterol acyltransferase derived from rat adrenals; conditions: concentration not given here
[22] = molecular target: T2, Sterol O-acyltransferase 1 (Rattus norvegicus); assay: In vitro percentage inhibition against Acyl coenzyme A:cholesterol acyltransferase derived from rat adrenals; design: concentration or dose not given beside the values; conditions: concentration not given here; summary of the method: as §4
[23] = molecular target: T1, Sterol O-acyltransferase 1; assay: In vitro inhibitory concentration against Acyl coenzyme A:cholesterol acyltransferase derived from rat adrenals; summary of the method: as §2

SMILES: CCCCN(Cc1ccccc1)C(=O)Nc1ccc(C)cc1C
- SC (Oryctolagus cuniculus [1]): 343 mg/dL
- IC50 [2]: 4800 nM
- inhibition [3]: 91%
- SC (Oryctolagus cuniculus [4]): 230 mg/dL
- SS [5]: 70%
- SC (Oryctolagus cuniculus [6]): 405 mg/dL
- SC (Oryctolagus cuniculus [7]): 255 mg/dL
- SC (Oryctolagus cuniculus [8]): 488 mg/dL
- SC (Oryctolagus cuniculus [9]): 278 mg/dL
- SC (Oryctolagus cuniculus [10]): 357 mg/dL
- SC (Oryctolagus cuniculus [11]): 556 mg/dL
- SC (Oryctolagus cuniculus [12]): 270 mg/dL
- SC (Oryctolagus cuniculus [13]): 340 mg/dL
- SC (Oryctolagus cuniculus [14]): 307 mg/dL
- SC (Oryctolagus cuniculus [15]): 722 mg/dL
- LS [16]: 75%

SMILES: CCCCCN(CCCCC)C(=O)Nc1ccc(C)cc1C
- SS [5]: 82%
- inhibition [17]: 90%
- LS [16]: 49%
- IC50 [18]: 952 nM

SMILES: CCCCN(CCCC)C(=O)Nc1ccc(OCC)cc1
- inhibition [20]: 79%

SMILES: CCCCCCCN(Cc1ccco1)C(=O)Nc1cc(C)c(C)cc1C
- SS [5]: 44%
- inhibition [21]: 94%
- LS [16]: 38%

SMILES: CCCCCCCN(Cc1ccco1)C(=O)Nc1c(Cl)cc(Cl)cc1Cl
- SS [5]: 37%
- inhibition [22]: 96%
- LS [16]: 34%
- IC50 [23]: 407 nM

Second part, the molecule after the results:

- SS [5]: 99%
- inhibition [17]: 70%
- LS [16]: 107%
- IC50 [18]: 21400 nM
SMILES: CCCCN(C(=O)Nc1ccc(C)cc1C)c1ccccc1

- inhibition [19]: 52%
SMILES: O=C(Nc1ccc([N+](=O)[O-])cc1)N(Cc1ccccc1)Cc1ccccc1

- SS [5]: 54%
- LS [16]: 25%
- IC50 [18]: 1450 nM
SMILES: CCCCCCCN(Cc1cccs1)C(=O)Nc1cc(C)c(C)cc1C
